The target in data set [1] is T1, B2 bradykinin receptor (Cavia porcellus, UniProt O70526).
T1 sequence (O70526 whole entry): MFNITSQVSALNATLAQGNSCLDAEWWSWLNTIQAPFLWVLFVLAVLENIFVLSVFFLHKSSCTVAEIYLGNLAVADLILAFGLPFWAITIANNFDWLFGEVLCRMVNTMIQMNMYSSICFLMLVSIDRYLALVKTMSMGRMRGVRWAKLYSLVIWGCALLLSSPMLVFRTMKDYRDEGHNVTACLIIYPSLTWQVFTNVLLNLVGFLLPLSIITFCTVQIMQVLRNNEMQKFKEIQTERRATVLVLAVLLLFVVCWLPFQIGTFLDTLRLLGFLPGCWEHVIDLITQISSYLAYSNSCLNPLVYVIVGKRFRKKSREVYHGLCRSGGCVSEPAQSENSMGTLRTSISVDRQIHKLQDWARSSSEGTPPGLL
In words: Displacement of [3H]bradykinin from guinea pig B2 receptor.

Data set [2] addresses T2, B2 bradykinin receptor (Homo sapiens, UniProt P30411).
T2 sequence (P30411 whole entry): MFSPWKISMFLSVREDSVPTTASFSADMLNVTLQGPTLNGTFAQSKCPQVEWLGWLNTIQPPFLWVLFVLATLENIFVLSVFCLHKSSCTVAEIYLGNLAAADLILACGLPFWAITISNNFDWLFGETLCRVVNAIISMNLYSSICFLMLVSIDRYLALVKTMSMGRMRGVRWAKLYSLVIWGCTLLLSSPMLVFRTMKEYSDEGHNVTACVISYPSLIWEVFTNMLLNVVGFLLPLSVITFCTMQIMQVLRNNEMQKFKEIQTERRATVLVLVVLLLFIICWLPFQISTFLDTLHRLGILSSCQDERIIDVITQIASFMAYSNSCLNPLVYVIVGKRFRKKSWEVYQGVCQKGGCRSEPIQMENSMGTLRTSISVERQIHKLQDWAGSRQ
As to the kind of experiment: Displacement of [3H]bradykinin from human recombinant B2 receptor expressed in HEK293 cells. The data set is classed as cell-based. A general note: Displacement assays read how much labelled ligand stays bound in the presence of the test substance.

Data set [3] has as its target T2, B2 bradykinin receptor. In words: Antagonist activity at B2 receptor in human HF15 cells assessed as inhibition of bradykinin-induced calcium mobilization. Format: functional, cell-based. Background: Calcium flux is commonly read through the fluorescence of an indicator in the cells.
Data set [4] in a line: Metabolic stability in human liver microsomes at 1 uM by HPLC. The data set is classed as ADME, Microsome. The conditions noted are these: read-out: Stability. The procedure, abridged:
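Test compound was incubated with liver microsomes for 30 min. Stability is expressed as the percentage of parent compound remaining at the end of incubation.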

The target of data set [5] is Cytochrome P450 3A4 (Homo sapiens, UniProt P08684). As to the kind of experiment: Inhibition of human CYP3A4 by microtiter plate assay. The data set is classed as ADME.
Sequence of Cytochrome P450 3A4 (P08684 whole entry): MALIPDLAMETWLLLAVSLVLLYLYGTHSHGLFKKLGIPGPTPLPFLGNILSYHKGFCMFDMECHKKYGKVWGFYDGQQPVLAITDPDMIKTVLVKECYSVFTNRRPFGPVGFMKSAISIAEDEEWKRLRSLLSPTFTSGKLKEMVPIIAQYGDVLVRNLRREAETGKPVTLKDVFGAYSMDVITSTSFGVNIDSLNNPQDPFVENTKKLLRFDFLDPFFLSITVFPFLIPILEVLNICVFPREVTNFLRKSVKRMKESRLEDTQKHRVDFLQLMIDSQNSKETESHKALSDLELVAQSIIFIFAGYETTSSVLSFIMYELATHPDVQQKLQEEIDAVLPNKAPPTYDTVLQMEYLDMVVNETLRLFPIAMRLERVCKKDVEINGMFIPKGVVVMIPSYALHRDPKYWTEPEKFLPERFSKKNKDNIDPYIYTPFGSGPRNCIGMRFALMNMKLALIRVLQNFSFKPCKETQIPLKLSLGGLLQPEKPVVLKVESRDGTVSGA
In data set [6] the target is Cytochrome P450 2C19 (Homo sapiens, UniProt P33261). In words: Inhibition of human CYP2C19 by microtiter plate assay. Format: ADME.
Sequence of Cytochrome P450 2C19 (P33261 whole entry): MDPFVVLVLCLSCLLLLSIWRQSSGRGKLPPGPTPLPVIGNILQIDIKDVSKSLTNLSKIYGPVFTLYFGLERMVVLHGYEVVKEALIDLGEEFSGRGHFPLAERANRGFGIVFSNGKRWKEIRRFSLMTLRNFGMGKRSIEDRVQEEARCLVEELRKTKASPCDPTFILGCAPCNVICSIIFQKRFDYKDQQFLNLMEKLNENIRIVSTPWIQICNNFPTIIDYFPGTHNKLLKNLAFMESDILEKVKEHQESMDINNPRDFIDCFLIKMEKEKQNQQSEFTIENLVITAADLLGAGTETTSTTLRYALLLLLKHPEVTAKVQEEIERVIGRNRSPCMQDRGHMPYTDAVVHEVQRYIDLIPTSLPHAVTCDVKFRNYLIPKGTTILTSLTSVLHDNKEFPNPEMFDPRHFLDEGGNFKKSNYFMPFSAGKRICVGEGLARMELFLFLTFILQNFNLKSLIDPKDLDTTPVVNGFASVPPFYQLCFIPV
Data set [7] is described as follows: Displacement of [3H]bradykinin from B2 receptor N107A mutant.
The target in data set [8] is T2, B2 bradykinin receptor. In words: Displacement of [3H]bradykinin from wild-type B2 receptor. The procedure, abridged: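 Specific binding of [³H]-BK to recombinant human B₂ receptor expressed in HEK293 cells. Displacement by test compound is reported as IC₅₀. Values are the numerical average of at least two experiments.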
The nature of data set [9]: Aqueous solubility of the compound. Format: physicochemical. As to conditions: aqueous solution.

SMILES strings stand for the structures.

One may read the IC50 as the concentration needed to halve the response being measured. The solubility is the concentration that dissolves in the medium under given conditions. A high value points to much dissolved substance.

Turning to `Cc1ccc2cccc(OCc3c(Cl)ccc(N(C)C(=O)CNC(=O)/C=C/c4ccc(C(F)(F)F)cc4)c3C#N)c2n1`, in data set [1], the IC50 is 0.3 nM.
`Cc1cc(-c2conc2C)c2cccc(OCc3c(Cl)cncc3Cl)c2n1`: the IC50 in data set [2] came out at 430 nM; in data set [3], 3800 nM.
As for `Cc1cc(C)c2cccc(OCc3c(Cl)ccc(S(=O)(=O)N4CCC[C@H]4C(=O)CCCNC(=O)c4ccc(C(=N)N)cc4)c3Cl)c2n1`, the IC50 in data set [2] is 0.67 nM.
With `Cc1cc(-n2ccnc2C)c2cccc(OCc3c(Cl)cncc3Cl)c2n1`, the IC50 worked out at 200 nM in [2] and 1300 nM in [3].
`Cc1cc(-c2ncsc2Cl)c2cccc(OCc3c(C)ccnc3Cn3cccc(C(F)(F)F)c3=O)c2n1`: the remaining at 1 µM in data set [4] came to 34%. In addition, the IC50 was 10 nM in [2], 300 nM in [5], 1.3 nM in data set [3] and 300 nM in data set [6].
For `Cc1cc(-c2csnc2C)c2cccc(OCc3c(Cl)cncc3Cl)c2n1`, the half-inhibitory concentration (IC50) was 200 nM in data set [2] and 330 nM in data set [3].
For `Cc1cc(-c2cncs2)c2cccc(OCc3c(Cl)cncc3Cl)c2n1`, the IC50 in data set [2] turned out to be 135 nM; in [3] it was 420 nM.
`Cc1cc(-c2cscn2)c2cccc(OCc3c(Cl)cncc3Cl)c2n1`: the results for the IC50 in data set [2] and in [3] were 80 nM and 300 nM, respectively.
With `Cc1cc(-c2ccnn2C)c2cccc(OCc3c(Cl)cncc3CNC(=O)C(C)C)c2n1`, the IC50 in data set [2] worked out at 7.8 nM; in data set [3], 2.3 nM.
The like results for `Cc1cc(-c2ocnc2C)c2cccc(OCc3c(Cl)cncc3Cl)c2n1` were, in that order, 6050 nM and over 5000 nM.
The corresponding values for `Cc1cc(-c2cc[nH]n2)c2cccc(OCc3c(Cl)cncc3Cl)c2n1` are 310 nM and 350 nM.
As for `Cc1ccc2cccc(OCc3c(Cl)cncc3Cl)c2n1`, the IC50 in data set [2] was 5300 nM.
For the compound `Cc1cc(-c2ccnn2C)c2cccc(OCc3ccncc3Cl)c2n1`, the values for the IC50 in data set [2] and in data set [3] were 517 nM and 1600 nM, respectively.
Consider `Cc1cc(-c2ccnn2C)c2cccc(OCc3c(Cl)cncc3Sc3nccs3)c2n1`, for which the IC50 in data set [2] worked out at 50 nM; in data set [7], 2300 nM; in data set [8], 470 nM; in [3], 29 nM.
Take `Cc1cc(-c2ccnn2C)c2cccc(OCc3c(Cl)cncc3Sc3nccn3C)c2n1`: the IC50 in data set [2] was 18 nM; in data set [3] it was 43 nM.
The like results for `Cc1cc(-c2ccnn2C)c2cccc(OCc3c(Cl)cncc3COC(=O)N(C)C)c2n1` were, in that order, 8.3 nM and 12 nM.
In turn, `Cc1ccc2cccc(OCc3c(Cl)cccc3Cl)c2n1` came in with a solubility in data set [9] of under 1 µM.
For `Cc1cc(-c2ccnn2C)c2cccc(OCc3c(Cl)cncc3CNS(C)(=O)=O)c2n1`, the IC50 in [2] stood at 14 nM; in data set [3], 110 nM.
The corresponding values for `Cc1cc(-c2ccnn2C)c2cccc(OCc3c(Cl)cncc3CCC(=O)N(C)C)c2n1` are 36 nM and 73 nM.
The corresponding values for `CC(=O)NCc1cncc(Cl)c1COc1cccc2c(-c3ccnn3C)cc(C)nc12` are 12 nM and 24 nM.
The corresponding values for `Cc1cc(-c2scnc2Cl)c2cccc(OCc3c(Cl)cncc3Cl)c2n1` are 980 nM and 2500 nM.
For `Cc1cc(-c2ccnn2C)c2cccc(OCc3c(Cl)cncc3OCC(=O)N(C)C)c2n1`, the IC50 in [2] is 6.5 nM; in data set [3], 91 nM.
Regarding `Cc1cc(-n2ccnc2)c2cccc(OCc3c(Cl)cncc3Cl)c2n1`, the IC50 in data set [2] stood at 580 nM; in [3] it was 2500 nM. In [9], the solubility is over 50 µM.
Regarding `Cc1cc(-c2ccnn2C)c2cccc(OCc3c(Cl)cncc3Cn3cccc(C(F)(F)F)c3=O)c2n1`, the IC50 in [2] amounted to 4 nM; in data set [3], 1.4 nM.
With `Cc1cc(-c2ccnn2C)c2cccc(OCc3c(C)ccnc3CNC(=O)C(C)C)c2n1`, the remaining at 1 µM in [4] came out at 13%. For the same compound, the IC50 in [2] is 5.4 nM; in [5], 3100 nM; in data set [3], 3.8 nM; in data set [6], over 5000 nM.
With `Cc1cc(-c2ccnn2C)c2cccc(OCc3c(Cl)cncc3COc3ccccn3)c2n1`, the IC50 is 140 nM in data set [2] and 260 nM in data set [3].
Consider `Cc1cc(-c2ccnn2C)c2cccc(OCc3c(C)ccnc3CNC(=O)C3CCCCC3)c2n1`, for which the remaining at 1 µM in [4] was found to be 17%. In addition, the IC50 in [2] amounted to 10 nM; in data set [5], 2500 nM; in data set [3], 1.8 nM; in [6], 1600 nM.
Take `Cc1cc(-c2nccs2)c2cccc(OCc3c(Cl)cncc3Cl)c2n1`: the IC50 in data set [2] was 420 nM; in data set [3] it was 480 nM.
On to `Cc1cc(-c2ccnn2C)c2cccc(OCc3c(C)ccnc3Cn3cccc(C(F)(F)F)c3=O)c2n1`, for which the remaining at 1 µM in data set [4] was 45%. Further, the IC50 in data set [2] was 8.8 nM; in data set [5] it was over 5000 nM; in [3] it was 0.54 nM; in data set [6] it was over 5000 nM.
On to `Cc1cc(-c2n[nH]cc2C)c2cccc(OCc3c(Cl)cncc3Cl)c2n1`, for which the remaining at 1 µM in data set [4] stood at 19%. Also, the values for the IC50 in [2] and in [3] were 110 nM and 390 nM, respectively.
As to `Cc1cc(-c2nscc2C)c2cccc(OCc3c(Cl)cncc3Cl)c2n1`, the half-maximal inhibitory concentration (IC50) in data set [2] is 20 nM; in data set [3] it was 70 nM.
The like results for `Cc1cc(-c2ccnn2C)c2cccc(OCc3c(Cl)cncc3Cn3ccccc3=O)c2n1` were, in that order, 5.1 nM and 3.6 nM.
For the compound `Cc1cc(-c2cncn2C)c2cccc(OCc3c(Cl)cncc3Cl)c2n1`, the IC50 in data set [2] is 4400 nM.
For the compound `Cc1cc(-c2ncc(C)n2C)c2cccc(OCc3c(Cl)cncc3Cl)c2n1`, the IC50 in data set [2] was 200 nM; in data set [3] it was 3400 nM.
The like results for `Cc1cc(-c2nccn2C)c2cccc(OCc3c(Cl)cncc3Cl)c2n1` were, in that order, 90 nM and 760 nM.
The corresponding values for `Cc1cc(-c2ccnn2C)c2cccc(OCc3c(Cl)cncc3CCC(N)=O)c2n1` are 33 nM and 190 nM.
`CC(=O)OCc1cncc(Cl)c1C(=O)c1cccc2c(-c3ccnn3C)cc(C)nc12`: the IC50 in data set [2] is 6 nM; in data set [3], 260 nM.
On to `Cc1cc(-c2ccnn2C)c2cccc(OCc3c(Cl)cncc3Cl)c2n1`, for which the remaining at 1 µM in [4] amounted to 7%. Besides, the IC50 came to 50 nM in data set [2] and 180 nM in [3].
Turning to `Cc1cc(-n2cccn2)c2cccc(OCc3c(Cl)cncc3Cl)c2n1`, the IC50 in data set [2] worked out at 32 nM; in [3], 920 nM.
The like results for `Cc1cc(-c2ccnn2C)c2cccc(OCc3c(Cl)cncc3[S+]([O-])CC(=O)N(C)C)c2n1` (centres undefined) were, in that order, 37 nM and 76 nM.
The corresponding values for `Cc1cc(-c2ncnn2C)c2cccc(OCc3c(Cl)cncc3Cl)c2n1` are 68 nM and 2400 nM.
The like results for `Cc1cc(-c2ncsc2C)c2cccc(OCc3c(Cl)cncc3Cl)c2n1` were, in that order, 64 nM and 400 nM.
Regarding `Cc1cc(-c2ncsc2Cl)c2cccc(OCc3c(Cl)cncc3Cl)c2n1`, the remaining at 1 µM in [4] was 35%. Besides, the IC50 in [2] was determined as 210 nM; in data set [3] it was 730 nM.
Consider `Cc1cc(-c2nncn2C)c2cccc(OCc3c(Cl)cncc3Cl)c2n1`, for which the IC50 in [2] turned out to be 7100 nM.
Turning to `Cc1cc(-c2ccnn2C)c2cccc(OCc3c(Cl)cncc3CNC(=O)N(C)C)c2n1`, the IC50 in [2] was 6.6 nM; in [3], 2.8 nM.
The like results for `Cc1cc(-c2scnc2C)c2cccc(OCc3c(Cl)cncc3Cl)c2n1` were, in that order, 110 nM and 67 nM.
The like results for `Cc1cc(-c2cn[nH]c2C)c2cccc(OCc3c(Cl)cncc3Cl)c2n1` were, in that order, 3600 nM and 6300 nM.
Take `Cc1cc(-c2ccnn2C)c2cccc(OCc3c(Cl)cncc3SCC(=O)N(C)C)c2n1`: the IC50 in data set [2] turned out to be 7.5 nM; in data set [3], 24 nM.
In the case of `Cc1cc(C)c2cccc(OCc3c(Cl)ccc(S(=O)(=O)NC4(C(=O)N5CCN(C(=O)[C@@H](N)CCC[N+](C)(C)C)CC5)CCOCC4)c3Cl)c2n1` [FASITIBANT CHLORIDE], in data set [2], the 50% inhibitory concentration (IC50) is 0.05 nM.

Source of the values: ChEMBL document CHEMBL1158465, “Novel small molecule bradykinin B2 receptor antagonists” (J Med Chem, 2009).
